A selection: hits, their analogues and other compounds. The true share with any hit is near 1.8%.
CHRM4 agonist – human M4 muscarinic receptor agonists, primary screen, CHO-K1 cells, Fluo-8 calcium fluorescence | CHO-K1 hM4/Gqi5; vehicle 0%, full acetylcholine response 100% | activation, % at 3 µM | 360,000 tested, 0.14% active;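 active = activation above the run mean over all test wells plus 3 SD, cut at about 32% in these data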;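 note: peak over basal fluorescence ratio per well then scaled between controls; 0% = DMSO wells and 100% = acetylcholine at EC100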
M5 ag – human M5 muscarinic receptor agonists, primary screen, CHO-K1 cells, Fluo-8 calcium fluorescence; CHO-K1 hM5 cells; 0% DMSO wells, 100% maximal acetylcholine response; activation, % at 3 µM; 360,000 tested, 0.19% active;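 active = activation above the run's mean over test compounds plus 3 SD, cut at about 23% in these data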;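 note: signal is peak over basal fluorescence ratio across the kinetic read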
Target sequence (P08912 whole entry, looked up): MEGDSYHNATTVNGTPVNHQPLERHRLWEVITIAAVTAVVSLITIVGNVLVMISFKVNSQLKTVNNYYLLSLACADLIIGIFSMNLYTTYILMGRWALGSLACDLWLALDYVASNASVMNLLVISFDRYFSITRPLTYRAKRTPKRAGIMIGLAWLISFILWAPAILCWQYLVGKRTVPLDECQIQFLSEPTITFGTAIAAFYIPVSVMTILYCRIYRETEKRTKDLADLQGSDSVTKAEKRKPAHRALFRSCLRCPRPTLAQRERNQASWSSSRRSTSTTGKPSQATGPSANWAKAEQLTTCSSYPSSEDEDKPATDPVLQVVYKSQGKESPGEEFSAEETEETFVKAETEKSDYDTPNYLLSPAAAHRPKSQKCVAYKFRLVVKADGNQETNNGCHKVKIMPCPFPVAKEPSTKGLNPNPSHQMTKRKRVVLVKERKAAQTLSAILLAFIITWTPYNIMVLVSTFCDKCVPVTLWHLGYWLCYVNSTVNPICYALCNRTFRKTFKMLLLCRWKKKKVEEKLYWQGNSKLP
M4 antag – human M4 muscarinic receptor antagonists, primary screen, CHO cells, Fluo-8 calcium fluorescence. 360,000 tested, 0.73% active. inhibition, % at 3 µM. AID 624125, 2012. CHO-hM4 cells, ACh EC80;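 active = inhibition above its plate's cutoff, the mean inhibition of sample wells plus 3 SD, cut at about 27% in these data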;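 note: 0% = acetylcholine EC80 with DMSO and 100% = DMSO without agonist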
M5 antag – human M5 muscarinic receptor antagonists, primary screen, CHO cells, Fluo-8 calcium fluorescence; 360,000 tested, 0.59% active; Muscarinic acetylcholine receptor M5 (Homo sapiens), P08912; AID 624040, 2012; inhibition, % at 3 µM; CHO-hM5 cells, ACh EC80;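 active = inhibition above a per-plate cutoff, the mean of that plate's test compounds plus 3 SD, cut at about 27% in these data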;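 note: 0% = acetylcholine EC80 with DMSO and 100% = DMSO without agonist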
M5 PAM – human M5 muscarinic receptor positive allosteric modulators, primary screen, CHO-K1 cells, Fluo-8 calcium fluorescence. Muscarinic acetylcholine receptor M5 (Homo sapiens), P08912. CHO-K1 hM5, ACh EC20 PAM; 0% = ACh EC20, 100% = ACh EC100. activation, % at 3 µM. 360,000 tested, 0.3% active;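 active = activation above the run cutoff, the mean activation of all test compounds plus 3 SD, cut at about 18% in these data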
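Measured by: Fluo-8 calcium fluorescence; material: human M5 receptor in CHO-K1 cells; schedule: Post-acetylcholine fluorescence recording 140 s; benchmarks: low control EC20 acetylcholine (0%), high control EC100 acetylcholine (100%); read-out: Max/basal fluorescence ratio as % of EC20–EC100 ACh window; compound: single dose, 3 µM nominal final test concentration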
CHRM4 PAM – human M4 muscarinic receptor positive allosteric modulators, primary screen, CHO-K1 cells, Fluo-8 calcium fluorescence; Muscarinic acetylcholine receptor M4 (Homo sapiens), P08173; CHO-K1 hM4/Gqi5, ACh EC20; 0% = ACh EC20, 100% = maximal ACh; activation, % at 3 µM; 360,000 tested, 0.4% active; AID 624126, 2012;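 active = activation above its plate's cutoff, the mean activation of sample wells plus 3 SD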
An asterisk follows results filed as active; ! = not confirmed by another sample.

SMILES | CHRM4 agonist | M5 ag | M4 antag | M5 antag | M5 PAM | CHRM4 PAM
COc1cc2nc(N3CCN(C(=O)C4COc5ccccc5O4)CC3)nc(N)c2cc1OC (centres undefined) | 5 | 1 | 29* | 3 | -7 | -11
Cc1ccc(NNC(=O)Nc2ccc(Cl)cc2)nn1 | 1 | -1 | -4 | 16 | -3 | 0
C[C@H]1CN([C@@H](C)CO)C(=O)CCCn2cc(nn2)CO[C@@H]1CN(C)C(=O)Nc1ccc(N2CCCCC2)cc1 | 0 | -1 | -10 | 11 | -4 | 9
C[C@]12CC[C@H]3[C@@H](CCC4=CC(=O)CC[C@@]43C)[C@@H]1CC[C@@H]2C(=O)CO | 2 | 2 | -6 | -5 | -1 | -1
CCCCN(C(=O)c1ccc(S(=O)(=O)N2CCC(C)CC2)cc1)C1CCS(=O)(=O)C1 (centres undefined) | 1 | -4 | -1 | -3 | 1 | 0
C=CCN1CC(=O)N2Cc3[nH]c4ccccc4c3C[C@H]2C1=O | 1 | -1 | 43* | 11 | -11 | -17
O=C(NC1CCCC1)c1cccc(S(=O)(=O)N2CCCC2)c1 | 1 | 0 | 14 | 2 | -1 | -6
CC(Sc1ccc(Cl)cc1)C(=O)Nc1ccc(S(=O)(=O)N2CCOCC2)cc1 (centres undefined) | 26 | 39* | -4 | 6 | 7 | -7
COc1ccc(-n2c(Cc3cccn3C)nnc2SCC(=O)Nc2cccc(OC)c2)cc1 | -1 | 4 | -5 | 4 | -6 | 18*
OC(CCN1CC2CCC(CC2)C1)(Cc1ccccc1)c1ccco1 (centres undefined) | 2 | -11 | 34* | 27* | -39 | -16
O=C(Nc1ccc2c(c1)OCCO2)C(c1ccnc2ccccc12)N1CCN(c2ccc(F)cc2)CC1 (centres undefined) | 2 | 21 | -2 | -4 | 19* | -2
CCOc1ccccc1C(=O)OCC(=O)NCCNC(=O)COC(=O)c1ccccc1OCC | 2 | 2 | 5 | 21 | 38* | -3
O=C(O)c1ccccc1C(=O)Nc1ccccn1 | 0 | 0 | 10 | -3 | -2 | 7
CN(C)S(=O)(=O)n1cc(/C=C(\NC(=O)c2ccccc2Cl)C(=O)N2CCOCC2)c2ccccc21 | 1 | -1 | 8 | -10 | -3 | -4
CNCCCC12CCC(c3ccccc31)c1ccccc12 | 9 | 2 | 28*! | 33*! | -18 | -18
Cc1c(C(=O)NCc2ccc(F)cc2)sc(=O)n1Cc1ccccc1F | 7 | 1 | 0 | -4 | -4 | -5
S=C(NCCc1ccccc1)N1CCC2CC1c1cc(-c3ccc4c(c3)OCO4)ccc12 (centres undefined) | 0 | 0 | -8 | 1 | 6 | 6
CC(C)N(CC#CCC(O)(c1ccccc1)C1CCCC1)CCO (centres undefined) | 2 | -9 | 14 | 47* | -19 | -17
Cc1ccc(S(=O)(=O)NCC2CCCO2)cc1 (centres undefined) | 1 | 2 | -5 | -12 | 14 | 0
Cn1nc(C(=O)OCC(=O)c2ccc(Cl)cc2)c2ccccc2c1=O | 3 | 0 | -6 | 4 | 5 | 16*
COc1ccc(/C=C2\SC(=O)N(CC(=O)NCCC(C)C)C2=O)cc1OC | 1 | 7 | -1 | -10 | 19* | -1
CCCCCc1c(-c2ccccc2OC)ncn1CCc1ccccc1OC | 13 | 4 | 34* | 32* | -23 | -13
C=CC[C@@H](CC(=O)N(CCO)Cc1ccccc1)C(=O)N[C@H](COC(=O)[C@@H](CC=C)Cc1ccc(F)cc1)Cc1ccccc1 | 11 | -2 | 31* | 18 | -25 | -12
CCOC(=O)C1(Cc2cccc(Cl)c2)CCCN(C(=O)CCSC)C1 (centres undefined) | 0 | -2 | 7 | 13 | -5 | -4
CC1CC(C)CN(c2ncc3c(n2)CC(c2ccc(Cl)cc2)CC3=O)C1 (centres undefined) | 1 | 6 | 6 | -6 | 39* | 7
SMILES | CHRM4 agonist | M5 ag | M4 antag | M5 antag | M5 PAM | CHRM4 PAM
COc1ccc(OCCC(=O)OCC(=O)NCc2ccc(F)cc2)cc1 | 0 | 0 | 7 | 7 | 5 | -4
O=C1C=C(N2CCOCC2)c2ccccc2C1=O | 2 | 2 | -6 | 5 | 4 | 6
Nc1cc(=O)[nH]c(SCCOc2ccccc2)n1 | 18 | -1 | 2 | 27* | -16 | -10
CN1CCN(c2ccccc2NC(=O)C(Cc2ccccc2)n2cccc2)CC1 (centres undefined) | 6 | -2 | 32* | 1 | -3 | -13
CCC(C)Sc1cc(-c2nc3cc(C)ccn3c2NC2CCCCC2)ccc1OC (centres undefined) | 7 | -5 | 10 | 19 | -12 | -10
CC1=C(C)/C(=N\OS(=O)(=O)c2ccc(C)cc2)C=CC1=O | 12 | 13 | 60* | 24 | 3 | -9
Cc1ccc(S(=O)(=O)Nc2ncccn2)cc1 | 0 | 3 | 3 | 11 | 2 | 0
Cc1cccc(NC(=O)C2(c3ccc([N+](=O)[O-])cc3)CCCC2)c1 | 5 | -6 | -5 | -8 | -19 | -6
Cc1cc(/C=N/NC(=O)C(=O)NCc2ccccn2)c(C)n1-c1cccc(Br)c1 | 4 | -2 | -9 | -6 | 3 | -7
COc1ccccc1N1C(=O)C2C(C(=O)c3ccccc3)=NN(c3ccc(Br)cc3)C2C1=O (centres undefined) | 20 | 1 | 37* | -1 | 9 | -7
CCc1ccc(C(=O)NNC(=O)C2CC(=O)N(Cc3ccccc3)C2)cc1 (centres undefined) | 0 | -1 | -7 | 1 | 1 | 3
COC(=O)c1ccc(OCC2c3cc(OC)c(OC)cc3CCN2C(C)=O)cc1 (centres undefined) | 17 | 0 | 13 | 16 | -13 | -18
O=C(NCc1ccccc1)C1CCCN(c2ncnc3c2nc2n3CCCCC2)C1 (centres undefined) | 5 | -5 | -7 | 17 | -4 | -6
CCOC(=O)c1ccc(NC(=O)CSc2nnc(-c3cccs3)n2C)cc1 | 2 | 3 | -9 | -8 | 21* | 4
COc1cccc(C(=O)NCC(=O)OCC(=O)NC2CCCCC2)c1 | -1 | 3 | -6 | 10 | 2 | 4
O=c1ccc2cc(O)c(O)cc2o1 | 0 | 25* | 3 | 4 | -12 | -2
COc1cccc(/C=C/C(=O)OCC(=O)Nc2ccc3c(c2)OCCO3)c1 | 1 | 1 | -9 | 7 | -5 | 11

Screening data: PubChem BioAssay, The Scripps Research Institute Molecular Screening Center
